Experimental data published in ChEMBL document CHEMBL4610084, “Antibacterial and ATP Synthesis Modulating Compounds from Salvia tingitana” (2020).
≈ marks a conversion by molar mass, not a printed value.

How the values were obtained:
Type in all cases: functional
[1] = system: Enterococcus faecalis; assay: Antibacterial activity against Vancomycin resistant Enterococcus faecalis MB19 after 24 hrs by microdilution assay; settings: MB19, 24 h
Outline: (§1)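 Broth microdilution MIC, run as in an earlier cited report. Strains are clinical isolates identified by standard methods and MALDI-TOF; E. faecalis MB19 and MB51 are Ligurian seawater isolates. Highest concentration tested was 128 μg/mL. MICs are given in μg/mL and μM, with oxacillin and vancomycin as reference antibiotics.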

[2] = system: Staphylococcus lugdunensis; assay: Antibacterial activity against Staphylococcus lugdunensis MB96 after 24 hrs by microdilution assay; settings: MB96, 24 h
Outline: (§2)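 Broth microdilution MIC against clinical or seawater-isolated strains (identified by standard procedures and MALDI-TOF), with compound solutions and testing as in earlier work. MIC reported in μg/mL and μM.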

[3] = system: Enterococcus durans; assay: Antibacterial activity against Enterococcus durans MB113 after 24 hrs by microdilution assay; settings: MB113, 24 h; outline: as §2
[4] = system: Enterococcus faecium; assay: Antibacterial activity against Enterococcus faecium MB152 after 24 hrs by microdilution assay; settings: MB152, 24 h; outline: as §2
[5] = system: Staphylococcus aureus; assay: Antibacterial activity against Methicillin-resistant Staphylococcus aureus MB18 after 24 hrs by microdilution assay; settings: MB18, 24 h; outline: as §1
[6] = system: Staphylococcus simulans; assay: Antibacterial activity against Staphylococcus simulans MB94 after 24 hrs by microdilution assay; settings: MB94, 24 h; outline: as §2
[7] = system: Enterococcus faecalis; assay: Antibacterial activity against Enterococcus faecalis MB76 after 24 hrs by microdilution assay; settings: MB76, 24 h; outline: as §1
[8] = system: Enterococcus faecalis; assay: Antibacterial activity against Vancomycin resistant Enterococcus faecalis MB51 after 24 hrs by microdilution assay; settings: MB51, 24 h; outline: as §1
[9] = system: Staphylococcus epidermidis; assay: Antibacterial activity against Methicillin-resistant Staphylococcus epidermidis MB169 after 24 hrs by microdilution assay; settings: MB169, 24 h; outline: as §1
[10] = system: Staphylococcus warneri; assay: Antibacterial activity against Methicillin-resistant Staphylococcus warneri MB74 after 24 hrs by microdilution assay; settings: MB74, 24 h; outline: as §1
[11] = system: Enterococcus faecium; assay: Antibacterial activity against Enterococcus faecium MB3 after 24 hrs by microdilution assay; settings: MB3, 24 h; outline: as §2
[12] = system: Enterococcus faecium; assay: Antibacterial activity against Enterococcus faecium MB2 after 24 hrs by microdilution assay; settings: MB2, 24 h; outline: as §2
[13] = system: Enterococcus casseliflavus; assay: Antibacterial activity against Vancomycin resistant Enterococcus casseliflavus MB159 after 24 hrs by microdilution assay; settings: MB159, 24 h; outline: as §1
[14] = system: Enterococcus faecalis; assay: Antibacterial activity against Vancomycin resistant Enterococcus faecalis MB1 after 24 hrs by microdilution assay; settings: MB1, 24 h; outline: as §1
[15] = system: Staphylococcus hominis; assay: Antibacterial activity against Methicillin-resistant Staphylococcus hominis MB124 after 24 hrs by microdilution assay; settings: MB124, 24 h; outline: as §1
[16] = system: Enterococcus gallinarum; assay: Antibacterial activity against Vancomycin resistant Enterococcus gallinarum MB111 after 24 hrs by microdilution assay; settings: MB111, 24 h; outline: as §1
[17] = system: Staphylococcus haemolyticus; assay: Antibacterial activity against Methicillin-resistant Staphylococcus haemolyticus MB115 after 24 hrs by microdilution assay; settings: MB115, 24 h; outline: as §1
[18] = system: Staphylococcus capitis; assay: Antibacterial activity against Methicillin-resistant Staphylococcus capitis MB71 after 24 hrs by microdilution assay; settings: MB71, 24 h; outline: as §1
[19] = system: Staphylococcus epidermidis; assay: Antibacterial activity against Methicillin-resistant Staphylococcus epidermidis MB165 after 24 hrs by microdilution assay; settings: MB165, 24 h; outline: as §1
[20] = system: Staphylococcus saprophyticus; assay: Antibacterial activity against Staphylococcus saprophyticus MB41 after 24 hrs by microdilution assay; settings: MB41, 24 h; outline: as §2
[21] = system: Enterococcus avium; assay: Antibacterial activity against Enterococcus avium MB119 after 24 hrs by microdilution assay; settings: MB119, 24 h; outline: as §2
[22] = system: Staphylococcus aureus; assay: Antibacterial activity against Methicillin-resistant Staphylococcus aureus MB188 after 24 hrs by microdilution assay; settings: MB188, 24 h; outline: as §1

SMILES	MIC [1]	MIC [2]	MIC [3]	MIC [4]	MIC [5]	MIC [6]	MIC [7]	MIC [8]	MIC [9]	MIC [10]	MIC [11]	MIC [12]	MIC [13]	MIC [14]	MIC [15]	MIC [16]	MIC [17]	MIC [18]	MIC [19]	MIC [20]	other results
COc1ccc(-c2cc(=O)c3c(OC)c(OC)c(OC)cc3o2)cc1	195 µM (≈ 66.8 µg/mL)	> 128 µg/mL	195 µM	195 µM	390 µM	> 128 µg/mL	390 µM (≈ 134 µg/mL)	390 µM (≈ 134 µg/mL)	390 µM	390 µM (≈ 134 µg/mL)	195 µM (≈ 66.8 µg/mL)	390 µM (≈ 134 µg/mL)	390 µM (≈ 134 µg/mL)	195 µM	390 µM (≈ 134 µg/mL)	195 µM (≈ 66.8 µg/mL)	> 128 µg/mL	390 µM (≈ 134 µg/mL)	> 128 µg/mL	> 128 µg/mL	MIC [21]: 390 µM; MIC [22]: > 128 µg/mL
COC(=O)[C@]1(C)CCC[C@@]2(C)[C@H]1[C@@H](O)C[C@@](C)(O)[C@@H]2CC/C(C)=C/[C@H](O)[C@H]1OC(=O)C=C1C	276 µM (≈ 128 µg/mL)	> 128 µg/mL	138 µM	138 µM	276 µM	> 128 µg/mL	276 µM (≈ 128 µg/mL)	138 µM (≈ 64.1 µg/mL)	> 128 µg/mL	138 µM (≈ 64.1 µg/mL)	276 µM (≈ 128 µg/mL)	276 µM (≈ 128 µg/mL)	276 µM (≈ 128 µg/mL)	138 µM	138 µM (≈ 64.1 µg/mL)	276 µM (≈ 128 µg/mL)	276 µM	276 µM (≈ 128 µg/mL)	276 µM	> 128 µg/mL	MIC [21]: 138 µM; MIC [22]: > 128 µg/mL
COC(=O)[C@]1(C)CCC[C@@]2(C)[C@H]1CC[C@@](C)(O)[C@@H]2CC/C(C)=C/[C@H](O)[C@H]1OC(=O)C=C1C	143 µM (≈ 64.1 µg/mL)	286 µM	286 µM	286 µM	286 µM	> 128 µg/mL	143 µM (≈ 64.1 µg/mL)	286 µM (≈ 128 µg/mL)	286 µM	143 µM (≈ 64.1 µg/mL)	143 µM (≈ 64.1 µg/mL)	286 µM (≈ 128 µg/mL)	143 µM (≈ 64.1 µg/mL)	143 µM	286 µM (≈ 128 µg/mL)	143 µM (≈ 64.1 µg/mL)	> 128 µg/mL	286 µM (≈ 128 µg/mL)	> 128 µg/mL	286 µM	MIC [21]: 286 µM; MIC [22]: > 128 µg/mL
CN[C@H](CC(C)C)C(=O)N[C@H]1C(=O)N[C@@H](CC(N)=O)C(=O)N[C@H]2C(=O)N[C@H]3C(=O)N[C@H](C(=O)N[C@H](C(=O)O)c4cc(O)cc(O)c4-c4cc3ccc4O)[C@H](O)c3ccc(c(Cl)c3)Oc3cc2cc(c3O[C@@H]2O[C@H](CO)[C@@H](O)[C@H](O)[C@H]2O[C@H]2C[C@](C)(N)[C@H](O)[C@H](C)O2)Oc2ccc(cc2Cl)[C@H]1O [VANCOMYCIN]	22.1 µM (≈ 32 µg/mL)	–	0.69 µM	177 µM	–	–	88.3 µM (≈ 128 µg/mL)	44.2 µM (≈ 64.1 µg/mL)	–	–	88.3 µM (≈ 128 µg/mL)	1.38 µM (≈ 2 µg/mL)	2.76 µM (≈ 4 µg/mL)	22.1 µM	–	11 µM (≈ 15.9 µg/mL)	–	–	–	–	MIC [21]: 0.69 µM
COC(=O)[C@]1(C)CCC[C@@]2(C)[C@H]1CC[C@@](C)(O)[C@@H]2CC/C(C)=C/C[C@H]1OC(=O)C=C1C	148 µM (≈ 64 µg/mL)	296 µM	296 µM	296 µM	> 128 µg/mL	> 128 µg/mL	148 µM (≈ 64 µg/mL)	296 µM (≈ 128 µg/mL)	> 128 µg/mL	148 µM (≈ 64 µg/mL)	148 µM (≈ 64 µg/mL)	296 µM (≈ 128 µg/mL)	296 µM (≈ 128 µg/mL)	74.1 µM	296 µM (≈ 128 µg/mL)	148 µM (≈ 64 µg/mL)	296 µM	148 µM (≈ 64 µg/mL)	296 µM	296 µM	MIC [21]: 296 µM; MIC [22]: 296 µM
COC(=O)[C@]1(C)CCC[C@]2(C)[C@H]3CCC(C)(/C=C/c4occc4C)O[C@]3(C)CC[C@H]21 (stereo partly specified)	309 µM (≈ 128 µg/mL)	> 128 µg/mL	> 128 µg/mL	> 128 µg/mL	309 µM	> 128 µg/mL	309 µM (≈ 128 µg/mL)	309 µM (≈ 128 µg/mL)	155 µM	309 µM (≈ 128 µg/mL)	309 µM (≈ 128 µg/mL)	309 µM (≈ 128 µg/mL)	309 µM (≈ 128 µg/mL)	> 128 µg/mL	309 µM (≈ 128 µg/mL)	309 µM (≈ 128 µg/mL)	> 128 µg/mL	155 µM (≈ 64.3 µg/mL)	309 µM	309 µM	MIC [21]: > 128 µg/mL; MIC [22]: > 128 µg/mL
CC1(C)CCC[C@]2(C)[C@@H](CC[C@](C)(O)[C@H]3CO3)[C@](C)(O)CC[C@@H]12	198 µM (≈ 64.3 µg/mL)	198 µM	198 µM	198 µM	395 µM	395 µM	198 µM (≈ 64.3 µg/mL)	99 µM (≈ 32.1 µg/mL)	395 µM	198 µM (≈ 64.3 µg/mL)	99 µM (≈ 32.1 µg/mL)	198 µM (≈ 64.3 µg/mL)	198 µM (≈ 64.3 µg/mL)	99 µM	395 µM (≈ 128 µg/mL)	99 µM (≈ 32.1 µg/mL)	395 µM	395 µM (≈ 128 µg/mL)	395 µM	395 µM	MIC [21]: 99 µM; MIC [22]: 395 µM
Cc1onc(-c2ccccc2)c1C(=O)N[C@@H]1C(=O)N2[C@@H]1SC(C)(C)[C@@H]2C(=O)O [OXACILLIN]	–	1.25 µM	–	–	638 µM	0.62 µM	–	–	638 µM	319 µM (≈ 128 µg/mL)	–	–	–	–	39.9 µM (≈ 16 µg/mL)	–	39.9 µM	638 µM (≈ 256 µg/mL)	638 µM	2.49 µM	MIC [22]: 1280 µM
CC1=CC(=O)OC1C/C=C(\C)CC[C@@H]1[C@@]2(C)CCC[C@@](C)(CO)[C@@H]2CC[C@@]1(C)O (stereo partly specified)	79.2 µM (≈ 32 µg/mL)	> 128 µg/mL	> 128 µg/mL	158 µM	317 µM	> 128 µg/mL	158 µM (≈ 63.9 µg/mL)	158 µM (≈ 63.9 µg/mL)	> 128 µg/mL	317 µM (≈ 128 µg/mL)	317 µM (≈ 128 µg/mL)	317 µM (≈ 128 µg/mL)	158 µM (≈ 63.9 µg/mL)	317 µM	317 µM (≈ 128 µg/mL)	158 µM (≈ 63.9 µg/mL)	> 128 µg/mL	317 µM (≈ 128 µg/mL)	317 µM	317 µM	MIC [21]: 158 µM; MIC [22]: > 128 µg/mL
